The source of these data is ChEMBL document CHEMBL1240487, “Discovery of a potent, selective, and orally bioavailable pyridinyl-pyrimidine phthalazine aurora kinase inhibitor” (J Med Chem, 2010).

For orientation: bioavailability means the share of a dose that reaches the circulation, judged against a reference dose that is usually intravenous. Broadly, the microsomal CLint is a measure of how fast metabolising enzymes remove a compound, apart from limits set by blood flow. Lower therefore signals greater metabolic stability. Usually thermodynamic solubility stands for solubility found after equilibrating the solid with the medium. A word on the pIC50: it is −log10 of the IC50, conventionally taken in molar units.

Molecules are shown by their SMILES. pIC50: −log10 of the molar value. ≈ marks a conversion by molar mass, not a printed value. Calls of active or inactive are those of the source. The calls are words filed in the database; no cut-off is given here.

Series [1] in a line: Clearance in Sprague-Dawley rat at 0.5 mg/kg, iv and 2 mg/kg, po. The series is classed as ADME, organism-based. The following applies: in vivo.
Series [2] is described as follows: Oral bioavailability in Sprague-Dawley rat at 2 mg/kg. The series is classed as ADME, organism-based. The following applies: in vivo.
The nature of series [3]: Intrinsic clearance in rat liver microsomes at 1 uM after up to 40 mins. The series is classed as ADME, Microsome. In general terms: Liver microsomes are a subcellular fraction often used to study metabolism.
Series [4] in a line: Aqueous equilibrium solubility of the compound in 0.01N HCL. The series is classed as physicochemical.
Series [5] has as its target T1, Aurora kinase A/Targeting protein for Xklp2 (Homo sapiens, UniProt O14965).
T1 sequence (O14965 whole entry): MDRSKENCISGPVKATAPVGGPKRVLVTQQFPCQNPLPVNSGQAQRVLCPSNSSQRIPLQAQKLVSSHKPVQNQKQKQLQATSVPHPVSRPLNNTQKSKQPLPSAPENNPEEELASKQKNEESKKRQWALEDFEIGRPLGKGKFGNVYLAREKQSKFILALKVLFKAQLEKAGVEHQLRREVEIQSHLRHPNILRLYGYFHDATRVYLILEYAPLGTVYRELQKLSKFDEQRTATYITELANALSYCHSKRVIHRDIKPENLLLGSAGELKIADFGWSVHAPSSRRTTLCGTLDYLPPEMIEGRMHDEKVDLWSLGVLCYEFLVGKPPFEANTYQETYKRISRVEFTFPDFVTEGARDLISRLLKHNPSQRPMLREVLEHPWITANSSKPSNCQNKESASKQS
T1 sequence (Q9ULW0 whole entry): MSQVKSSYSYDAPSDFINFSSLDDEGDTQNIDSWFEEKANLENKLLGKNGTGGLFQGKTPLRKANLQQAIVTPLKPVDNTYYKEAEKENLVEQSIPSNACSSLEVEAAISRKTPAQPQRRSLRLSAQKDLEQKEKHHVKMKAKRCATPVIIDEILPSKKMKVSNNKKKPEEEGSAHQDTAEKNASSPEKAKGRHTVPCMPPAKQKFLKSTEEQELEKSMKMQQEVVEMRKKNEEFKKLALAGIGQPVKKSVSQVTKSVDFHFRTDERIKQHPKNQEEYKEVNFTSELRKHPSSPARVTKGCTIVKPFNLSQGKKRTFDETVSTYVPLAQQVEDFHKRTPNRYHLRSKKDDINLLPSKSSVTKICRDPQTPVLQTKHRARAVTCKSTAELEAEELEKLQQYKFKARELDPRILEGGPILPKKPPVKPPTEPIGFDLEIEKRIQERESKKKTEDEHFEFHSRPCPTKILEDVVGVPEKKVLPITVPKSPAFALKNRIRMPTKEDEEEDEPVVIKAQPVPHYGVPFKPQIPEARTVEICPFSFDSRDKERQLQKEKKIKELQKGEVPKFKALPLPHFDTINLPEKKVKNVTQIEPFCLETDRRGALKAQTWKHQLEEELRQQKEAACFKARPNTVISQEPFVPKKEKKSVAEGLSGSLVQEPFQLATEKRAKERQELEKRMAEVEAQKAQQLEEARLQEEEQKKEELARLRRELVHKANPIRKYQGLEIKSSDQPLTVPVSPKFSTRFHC
Description: Inhibition of Aurora A/TPX2 (1-43) by HTRF assay. The class given is protein-complex assay. The procedure, abridged: (§1)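 Enzyme inhibition was run with ATP at its Km for each kinase. Values are averages of at least two determinations.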

Series [6] addresses T2, Aurora kinase B (Homo sapiens, UniProt Q96GD4). As to the kind of experiment: Inhibition of Aurora B by HTRF assay. A digest of the protocol:
as §1

In series [7] the target is T2, Aurora kinase B. As to the kind of experiment: Inhibition of aurora B autophosphorylation in human HeLa cells at 1 uM after 3 hrs by Western blotting. A general note: In western blotting, separated proteins are transferred to a membrane and probed.

T2 sequence (Q96GD4 whole entry): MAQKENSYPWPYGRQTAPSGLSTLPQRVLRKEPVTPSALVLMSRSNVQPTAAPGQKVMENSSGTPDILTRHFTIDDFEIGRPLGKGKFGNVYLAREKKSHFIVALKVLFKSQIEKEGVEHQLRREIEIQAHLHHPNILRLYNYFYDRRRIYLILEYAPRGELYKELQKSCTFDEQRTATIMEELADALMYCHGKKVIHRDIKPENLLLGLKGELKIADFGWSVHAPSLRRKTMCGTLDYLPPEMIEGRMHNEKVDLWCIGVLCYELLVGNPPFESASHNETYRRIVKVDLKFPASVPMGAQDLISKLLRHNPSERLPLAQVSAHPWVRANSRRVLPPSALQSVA

Take `CNc1nccc(-c2cccnc2Oc2ccc(NC(=O)c3cc(F)ccc3Nc3ccccc3)cc2)n1`: the clearance in series [1] is 14.5 mL/min/kg. The compound further had a bioavailability in series [2] of under 1%. The intrinsic clearance (microsomal CLint) at 1 µM in series [3] worked out at 338 µL/min/mg. In addition, in series [4], the thermodynamic solubility came to 16 µg/mL (≈ 31.6 µM).
Consider `CNc1nccc(-c2cccnc2Oc2ccc(NC(=O)c3ccccc3Nc3ccccc3)c(C)c2)n1`, for which the results for the negative-log IC50 (pIC50) in series [5] and in series [6] were under 6.00 and 6.96, respectively.
For the compound `CCN(CCCOc1ccc2c(Nc3cc(CC(=O)Nc4cccc(F)c4)[nH]n3)ncnc2c1)CCOP(=O)(O)O`, the outcome in series [7] was Active.
As for `CNc1nccc(-c2cccnc2Oc2ccc(NC(=O)c3cccc(Oc4ccccc4)c3)cc2C)n1`, the pIC50 in series [5] was 6.02; in series [6] it was 6.60.
`CNc1nccc(-c2cccnc2Oc2ccc(NC(=O)c3ccc(Oc4ccccc4)cc3)cc2C)n1` had a pIC50 in series [6] of 6.27.
Turning to `CNc1nccc(-c2cccnc2Oc2ccc(NC(=O)c3cccc(Cl)c3)cc2C)n1`, the pIC50 in series [5] was 5.81; in series [6] it was 6.37.
With `CNc1nccc(-c2cccnc2Oc2ccc(NC(=O)c3ccccc3Oc3ccccc3)cc2C)n1`, the results for the negative logarithm of the IC50 (pIC50) in series [5] and in series [6] were 5.81 and 7.25, respectively.
Turning to `CNc1nccc(-c2cccnc2Oc2ccc(Nc3nnc(-c4ccccc4)c4ccccc34)cc2)n1`, the figures for the pIC50 in series [5] and in series [6] were 6.83 and 7.66, respectively. Further, in series [4], the solubility (thermodynamic) came out at 159 µg/mL (≈ 320 µM).
Take `CNc1nccc(-c2cccnc2Oc2ccc(NC(=O)c3ccc(Cl)cc3)cc2C)n1`: the values for the negative-log IC50 (pIC50) in series [5] and in series [6] were 5.63 and 6.47, respectively.
Take `CNc1nccc(-c2cccnc2Oc2ccc(NC(=O)c3ccccc3Nc3ccc(F)cc3)cc2)n1`: in series [1], the clearance was 26.7 mL/min/kg. Also, the intrinsic clearance (microsomal CLint) at 1 µM in series [3] turned out to be 467 µL/min/mg. The compound further yielded a solubility (thermodynamic) in series [4] of 23 µg/mL (≈ 45.4 µM).
Take `CNc1nccc(-c2cccnc2Oc2ccc(NC(=O)c3ccccc3Cl)cc2C)n1`: the pIC50 in series [5] and in series [6] was under 4.60 in each case.
For `CNc1nccc(-c2cccnc2Oc2ccc(NC(=O)c3ccccc3Nc3ccccc3)cc2C)n1`, the pIC50 in series [5] is 7.21; in series [6], 7.77.
